One may read the Ki as the dissociation constant of the complex between target and ligand, obtained from inhibition or displacement. Usually inhibition stands for the share of the control response that was lost under treatment. By ED50 is commonly meant the dose that gives a 50% effect, or the effect in half of the subjects. Usually Inhibition stands for the relative decrease from the control value, in per cent.

The source of these data is ChEMBL document CHEMBL1138638, “Azepinone as a conformational constraint in the design of kappa-opioid receptor agonists” (Bioorg Med Chem Lett, 2004).

The target of experiment [1] is Opioid receptors; delta & kappa (Homo sapiens) (UniProt P41145+P41143). Description: Selectivity for kappa opioid receptor over delta opioid receptor. The class given is protein assay.
Experiment [2] deals with Opioid receptors; mu & kappa (Homo sapiens) (UniProt P41145+P35372). The experiment is described as follows: Selectivity for kappa opioid receptor over mu opioid receptor. It counts as protein assay.
For experiment [3], the target named is T1, Kappa-type opioid receptor (Homo sapiens, UniProt P41145). Description: Binding affinity for human Kappa opioid receptor.
Experiment [4] concerns the target T1, Kappa-type opioid receptor. The experiment is described as follows: Binding affinity for human Opioid receptor kappa 1.
The target of experiment [5] is T2, Mu-type opioid receptor (Homo sapiens, UniProt P35372). Description: Inhibition percent of compound towards human Mu opioid receptor. Details: concentration or dose not given beside the values. The note with it: concentration not given here.
Experiment [6] addresses T3, Delta-type opioid receptor (Homo sapiens, UniProt P41143). The experiment is described as follows: Inhibition percent of compound towards human Delta opioid receptor. Details: concentration or dose not given beside the values. The note with it: concentration not given here.
In experiment [7] the test system is Mus musculus. Description: Effective dose required to induce sedation was determined in mouse when administered orally. To be noted: po. The class given is functional. The method in brief:
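Mice placed on a raised plastic platform (11 × 7.5 × 3 cm). Latency to step fully off the platform was timed before oral dosing (baseline sedation latency) and 30 min after. ED50 reported with range in parentheses.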

The species entered for experiment [8] is Rattus norvegicus. The experiment is described as follows: Percent inhibition of rotarod performance based on the comparison of baseline and post-treatment rotarod latencies. The class given is functional.
Experiment [9] deals with T2, Mu-type opioid receptor. Description: Binding affinity for human Mu opioid receptor.
Experiment [10] addresses T3, Delta-type opioid receptor. Description: Binding affinity for human Delta opioid receptor.
The test system of experiment [11] is Mus musculus. Description: Effective dose required to inhibit acetic acid induced writhing in mouse when administered orally. The class given is functional. To be noted: po. The method in brief: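 Mice dosed orally with vehicle or test agent; 15 min later given 0.6% acetic acid intraperitoneally. Writhes counted over a 10 min period starting 5 min after the acid injection. ED50 reported with range in parentheses.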

The test system of experiment [12] is Rattus norvegicus. The experiment is described as follows: Effective dose required to inhibit formalin induced flinching in rat as a measure of antinociception activity when administered orally. It counts as functional. The note with it: po.

T1 sequence (P41145 whole entry): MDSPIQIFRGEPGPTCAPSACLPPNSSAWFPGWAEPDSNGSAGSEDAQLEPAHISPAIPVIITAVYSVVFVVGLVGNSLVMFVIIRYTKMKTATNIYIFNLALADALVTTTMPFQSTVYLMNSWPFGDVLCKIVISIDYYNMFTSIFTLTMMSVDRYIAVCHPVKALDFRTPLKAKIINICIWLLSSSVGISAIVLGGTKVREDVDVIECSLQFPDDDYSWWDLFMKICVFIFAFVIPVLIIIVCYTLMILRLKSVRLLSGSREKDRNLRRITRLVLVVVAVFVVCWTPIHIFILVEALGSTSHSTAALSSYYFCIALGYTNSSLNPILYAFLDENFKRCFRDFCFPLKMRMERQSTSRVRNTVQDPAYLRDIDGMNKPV
T3 sequence (P41143 whole entry): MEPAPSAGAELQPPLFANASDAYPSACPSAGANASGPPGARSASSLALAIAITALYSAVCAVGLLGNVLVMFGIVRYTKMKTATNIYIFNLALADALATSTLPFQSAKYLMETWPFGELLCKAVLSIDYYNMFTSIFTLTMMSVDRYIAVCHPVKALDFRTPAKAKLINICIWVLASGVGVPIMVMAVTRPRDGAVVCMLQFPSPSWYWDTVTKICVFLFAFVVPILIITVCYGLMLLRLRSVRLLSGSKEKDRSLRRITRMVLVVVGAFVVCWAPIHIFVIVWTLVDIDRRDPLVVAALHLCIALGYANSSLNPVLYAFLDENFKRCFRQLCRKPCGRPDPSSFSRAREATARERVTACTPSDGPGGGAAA
T2 sequence (P35372 whole entry): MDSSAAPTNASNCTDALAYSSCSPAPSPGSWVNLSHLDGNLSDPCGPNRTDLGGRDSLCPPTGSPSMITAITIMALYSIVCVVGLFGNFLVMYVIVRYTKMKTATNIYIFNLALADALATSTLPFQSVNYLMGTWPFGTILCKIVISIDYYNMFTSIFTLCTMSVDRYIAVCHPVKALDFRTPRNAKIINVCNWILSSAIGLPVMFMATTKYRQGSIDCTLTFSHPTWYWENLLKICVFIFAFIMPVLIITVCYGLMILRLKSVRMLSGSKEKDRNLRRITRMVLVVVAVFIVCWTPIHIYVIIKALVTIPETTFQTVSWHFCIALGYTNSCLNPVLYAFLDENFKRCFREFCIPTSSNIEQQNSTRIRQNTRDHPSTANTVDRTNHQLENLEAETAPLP
Chain of Opioid receptors; delta & kappa (Homo sapiens) (P41143 whole entry, looked up): as the sequence (P41143 whole entry) above
Chain of Opioid receptors; delta & kappa (Homo sapiens) (P41145 whole entry, looked up): as the sequence (P41145 whole entry) above
Chain of Opioid receptors; mu & kappa (Homo sapiens) (P35372 whole entry, looked up): as the sequence (P35372 whole entry) above
Chain of Opioid receptors; mu & kappa (Homo sapiens) (P41145 whole entry, looked up): as the sequence (P41145 whole entry) above

Take `O=C1[C@H](c2ccc(Cl)c(Cl)c2)CC=CCN1[C@H](CN1CC[C@H](O)C1)c1ccccc1`: the Selectivity in experiment [1] and in experiment [2] was 1000 throughout. The compound further returned a Ki in experiment [3] of 0.2 nM.

On to `O=C1C(c2ccc(Cl)cc2)CC=CCN1C(CN1CCCC1)c1ccccc1` (stereo not drawn), for which the affinity in [4] corresponds to a Ki of 2 nM. The inhibition in [5] and in [6] was below 60% throughout.

Compound `O=C1[C@@H](c2ccc(Cl)c(Cl)c2)CC=CCN1C(CN1CCCC1)c1ccccc1` (stereo partly drawn) came in with a Ki in [4] of 17 nM. The inhibition in experiment [5] and in experiment [6] was below 60% each time.

Consider `O=C1C(c2ccc(Cl)c(Cl)c2)CC=CCN1C(CN1CCCC1)c1ccccc1` (stereo not drawn), for which the ED50 in [7] came to 48 mg/kg; in experiment [11], 1.6 mg/kg; in experiment [12] it was 2.7 mg/kg. Moreover, the Inhibition in experiment [8] worked out at 54%. For the same compound, the Ki in experiment [9] is 1000 nM; in experiment [4], 0.34 nM; in [10], 370 nM.

In turn, `O=C1C(c2ccc(C(F)(F)F)cc2)CC=CCN1C(CN1CCCC1)c1ccccc1` (stereo not drawn) registered an inhibition in experiment [5] below 60%. Further, the figures for the Ki in [10] and in experiment [3] were 1000 nM and 0.72 nM, respectively.

As for `CN(C(=O)Cc1ccc(Cl)c(Cl)c1)C(CN1CCCC1)c1ccccc1` (stereo not drawn), the ED50 in experiment [7] was 7.5 mg/kg.

With `COc1ccc(C2CC=CCN(C(CN3CCCC3)c3ccccc3)C2=O)cc1` (stereo not drawn), the inhibition in experiment [5] and in [6] was below 60% in each case. The compound also registered a Ki in experiment [3] of 22 nM.

As to `O=C1C(Oc2ccc(Cl)c(Cl)c2)CC=CCN1C(CN1CCCC1)c1ccccc1` (stereo not drawn), the inhibition in experiment [5] and in experiment [6] was below 60% throughout. For the same compound, the Ki in [3] was 2.6 nM.

`O=C1C(c2cccc(S(=O)(=O)N3CCCC3)c2)CC=CCN1C(CN1CCCC1)c1ccccc1` (stereo not drawn): the inhibition in [5] and in [6] was below 60% throughout. In experiment [3], this compound returned a Ki of 1900 nM.

Consider `COc1ccc([C@H]2CC=CCN(C(CN3CCCC3)c3ccccc3)C2=O)cc1` (stereo partly drawn), for which the inhibition in experiment [5] and in experiment [6] was below 60% throughout. Also, the Ki in experiment [3] was 800 nM.

As to `O=C1[C@H](c2ccc(Cl)c(Cl)c2)CC=CCN1[C@H](CN1CCCC1)c1ccccc1`, the Selectivity in experiment [1] and in experiment [2] was 1000 in each case. This compound displayed a Ki in [3] of 12 nM.

Take `O=C1[C@@H](c2ccc(Cl)cc2)CC=CCN1C(CN1CCCC1)c1ccccc1` (stereo partly drawn): the inhibition in experiment [5] and in experiment [6] was below 60% throughout. This compound returned a Ki in experiment [3] of 35 nM.
